# Compound activity (PubChem BioAssay)
# Shown are actives, neighbours in structure and some others; about 2.4% of the full set was active somewhere.
# Rpn11 block = blocks the human proteasome subunit Rpn11; inhibition, % at 20 µM; human 26S proteasome, Ub4-pepOG fluorescence polarization; 20S core pre-blocked with epoxomicin; AID 588493; hit rate 0.59% among 360,000; O00487;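 active means inhibition at 20 µM, scaled to each plate's controls, above about 33%, limit read from the data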
# Target sequence (O00487 whole entry, looked up): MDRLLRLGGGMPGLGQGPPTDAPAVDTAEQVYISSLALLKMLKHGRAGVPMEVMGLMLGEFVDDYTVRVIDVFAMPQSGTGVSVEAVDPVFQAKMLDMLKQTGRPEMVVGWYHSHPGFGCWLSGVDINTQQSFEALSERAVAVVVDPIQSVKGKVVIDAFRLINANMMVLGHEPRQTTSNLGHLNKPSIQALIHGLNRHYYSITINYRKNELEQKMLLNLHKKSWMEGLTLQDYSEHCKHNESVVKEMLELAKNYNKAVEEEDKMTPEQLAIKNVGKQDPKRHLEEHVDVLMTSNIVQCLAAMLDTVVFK
# HNF4A DNA FP = change in binding of human HNF4 alpha to DNA; HNF4a-FITC DNA binding, fluorescence polarization, 1 h; hit rate 0.3% among 360,000; P41235; activity change, % at 10 µM; in the data active means activity change above about 30%, passing the limit was not always enough
# Neddyl block = cullin neddylation inhibition | inhibition, % at 25 µM | P61081+Q13564 | hit rate 0.58% among 360,000 | TR-FRET cullin neddylation, biochemical; in the data active means inhibition above about 36%
# TbMetRS inhib = blocks T. brucei methionyl-tRNA synthetase activity; inhibition, % at 11.9 µM; AID 624268; hit rate 0.4% among 360,000; purified T. brucei MetRS, ATP depletion, Kinase-Glo luminescence;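 active means inhibition above a per-plate cutoff of the control wells' mean inhibition plus 3 SD, cut at about 5.5% in these data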
#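 System: purified T. brucei MetRS enzyme / Detection: Kinase-Glo luciferase luminescence reporting remaining unconsumed ATP / Medium: HEPES buffer with MgCl2, KCl, DTT, spermine, BSA, pyrophosphatase / Replication: singlicate, one well per compound / Evaluation: percent inhibition relative to median high and low control wells / Schedule: 2 h aminoacylation at 25 °C after 15 min preincubation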
# CSN deneddyl inh = blocks human CSN-mediated cullin deneddylation | Q92905 | Purified CSN, SCF-Nedd8-OG deneddylation, fluorescence polarization | inhibition, % at 12.5 µM | hit rate 0.38% among 360,000 | AID 651999;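 active means pattern-corrected inhibition above about 35%, with an unprinted fluorescence ratio check between 0.5 and 1.5, limit read from the data, passing the limit was not always enough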
# Target sequence (Q92905 whole entry, looked up, one chain of several): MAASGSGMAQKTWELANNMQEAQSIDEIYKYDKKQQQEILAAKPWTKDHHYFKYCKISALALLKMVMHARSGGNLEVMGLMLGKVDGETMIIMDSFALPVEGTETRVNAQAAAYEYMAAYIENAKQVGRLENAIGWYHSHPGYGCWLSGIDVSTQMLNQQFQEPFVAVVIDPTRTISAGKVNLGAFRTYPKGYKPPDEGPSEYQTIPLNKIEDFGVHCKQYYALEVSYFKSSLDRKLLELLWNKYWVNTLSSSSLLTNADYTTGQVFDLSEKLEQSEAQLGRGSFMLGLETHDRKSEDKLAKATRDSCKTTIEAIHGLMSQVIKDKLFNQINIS
#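 Assay system: HEK293T-derived human Csn5 enzyme; quantity: 0.24 nM enzyme; medium: Tris/NaCl/DTT buffer, pH 7.5; also added: substrate SCFSkp2-Nedd8OG, 10 nM; doses: 12.5 µM compound; schedule: 90 min reaction at room temperature; signal: FP; read-out: % inhibition of substrate cleavage by Csn5; benchmarks: substrate-only high control, full reaction low control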
# PREPL inh = inhibits the human prolyl oligopeptidase-like enzyme. recombinant PREPL, fluorescence polarization activity-based probe. Q4J6C6. inhibition, % at 5.96 µM. AID 2751. hit rate 0.68% among 320,000; in the data active means inhibition above about 43%
# Hits are given with their value; i = inactive; nt = no result given.
SMILES,Rpn11 block,HNF4A DNA FP,Neddyl block,TbMetRS inhib,CSN deneddyl inh,PREPL inh
Cc1cc(C)n2nc(SCC(=O)N/N=C/c3ccccc3F)nc2n1,i,i,i,i,i,50.0
CCOC(=O)c1cn2nc(Oc3cccc(C(F)(F)F)c3)ccc2n1,i,i,55,i,i,i
Oc1c(C=Nc2ccccc2)sc2ccccc12,nt,36.9,i,i,i,i
CC(NC(=O)CNC(=O)c1cccs1)c1cccc(C(F)(F)F)c1 (centres undefined),i,i,i,i,i,i
Cn1c(=O)c2c(nc(N/N=C/c3cccs3)n2Cc2ccccc2)n(C)c1=O,i,i,nt,i,i,i
Cc1ccc(-c2csc3nc(-c4ccncc4)[nH]c(=O)c23)cc1,nt,77,i,i,44,i
COc1ccc2oc(C(=O)NCC(c3ccco3)N(C)C)c(C)c2c1 (centres undefined),i,i,50,i,i,i
O=C(Nc1ccc(C(F)(F)F)cc1)c1csc(-c2ccncc2)n1,i,i,i,i,i,i
CN1C(=O)NC(NC(=O)c2ccco2)(C(F)(F)F)C1=O (centres undefined),i,i,i,i,i,i
CCN1CCN(c2ccc(N3CCN(C(=O)c4ccc(Br)o4)CC3)nn2)CC1,i,i,47.5,i,i,i
O=C(CSC1=NNC(c2ccccn2)S1)Nc1ccc(C(F)(F)F)cc1 (centres undefined),i,i,i,i,i,i
CCN(CC)c1ccc(S(=O)(=O)N2CCOCC2)cc1NC(=O)COC(=O)/C=C/c1ccccc1,i,i,i,i,i,nt
Cc1cc2[nH]c(=S)[nH]c2cc1C,i,i,i,i,i,i
OCCN(CCO)c1cc2c3ccccc3ccc2c2ccccc12,i,i,i,i,45,nt
COc1ccc(C(CC(=O)N2CCCC2)c2c(OC)cc(OC)c3c(-c4ccccc4)cc(=O)oc23)cc1 (centres undefined),i,i,i,i,36,i
Cc1ccc(Cl)cc1-c1cc(C(=O)N2CCc3ccccc3C2)[nH]n1,i,i,i,i,i,nt
COc1ccc2oc(C(=O)NC3(C)CCS(=O)(=O)C3)c(C)c2c1 (centres undefined),i,i,58,i,i,i
Nc1nc(NCC(=O)O)nc(NC2CCCCC2)c1[N+](=O)[O-],i,46,i,i,i,nt
COc1ccccc1NC(=O)N(CCCN1CCOCC1)Cc1cc2cc3c(cc2[nH]c1=O)OCO3,i,i,i,i,i,i
CCOC(=O)CCNC(=O)Nc1cc2nc(C)n(Cc3cccc(Cl)c3)c2nc1C,i,i,i,i,i,i
CCOc1ccc(-c2nc3scc(-c4cccs4)c3c(=O)[nH]2)cc1,i,i,40.4,i,i,i
CN1CCCN(S(=O)(=O)c2ccccc2)c2nc3ccccc3nc21,i,i,i,i,i,nt
O=C(CCN1C(=O)/C(=C/c2cccs2)SC1=S)Nc1ccccn1,nt,33.3,i,i,i,i
O=C(NCC1CCCCC1)c1ccc2nc([C@@H]3O[C@H](CO)[C@@H](O)[C@H]3O)[nH]c2c1,i,i,i,i,i,nt
CC(C)CN(C(=O)COC(=O)c1c2c(nc3ccccc13)CCC2)c1c(N)n(Cc2ccccc2)c(=O)[nH]c1=O,i,i,i,i,i,i
SMILES,Rpn11 block,HNF4A DNA FP,Neddyl block,TbMetRS inhib,CSN deneddyl inh,PREPL inh
CCOc1ccc(NC(=O)CN(c2ccc([N+](=O)[O-])cc2)S(=O)(=O)c2ccccc2)cc1,i,i,i,i,i,i
Cc1cc(C[n+]2ccsc2N)c2ncccc2c1,i,i,i,i,i,i
Cc1cccc2nc3ccccc3cc12,i,i,39,i,i,i
COc1cccc(C(O)c2nc(-c3ccccc3)cs2)c1 (centres undefined),i,i,i,i,i,nt
O=C(c1coc(=O)c(Br)c1)N1CCC(C(O)(c2ccccc2)c2ccccc2)CC1,i,i,45,i,i,i
Cc1ccc(N(C)S(=O)(=O)c2cccc(C(=O)N(C)Cc3cnn(-c4ccccc4)c3)c2)cc1,i,i,i,i,i,nt
CC(C)C[C@H]1CN([C@@H](Cc2ccccc2)CN2CCC[C@@H]2CN2C(=O)C(=O)NC[C@@H]2Cc2ccc(O)cc2)C(=O)C(=O)N1CC1CCCCCC1,i,i,i,i,36.6,nt
Cc1ccc(-c2nc3ncccc3o2)cc1NC(=O)C(C)(C)C,i,i,41,i,i,i
Cc1ccc(/C=N/NC(=S)NCCc2ccccc2)s1,i,i,42,i,i,i
CN(C)c1ccc(/C=N/NC(=O)CNC(=O)c2ccc3c(c2)OCCO3)cc1,i,i,58,i,i,i
NC(=O)Nc1ccc(C(=O)OCC(=O)Nc2cccc(S(=O)(=O)NC3=NCCCCC3)c2)cc1,i,i,i,i,i,i
CCc1ccc(C(=O)NCc2ccc(Cl)cc2)cc1,i,i,i,i,i,i
CC(C)(C)c1ccc(NC(=O)C2=CN3CCS(=O)(=O)N=C3C=C2)cc1,i,i,i,i,i,i
Cc1oc(-c2ccccc2Cl)nc1CS(=O)CC(=O)NC1CC1 (centres undefined),i,i,i,i,i,i
CCCCN(CC)C(=O)c1cc2cc3ccc(OC)cc3nc2o1,i,i,56,i,i,i
O=C1O[C@@H](c2ccc(O)cc2)Cc2cccc(O)c21,i,i,39,i,i,i
COc1ccc2c(c1)CCC1C2CCC2(C)C(O)C(=O)CC12 (centres undefined),i,i,i,i,i,nt
O=C(c1cc2nc(-c3ccco3)cc(C(F)(F)F)n2n1)N1CCCCCC1,i,i,55.7,i,i,i
Cc1cccc(C)c1NC(=O)C1C(c2ccccc2)=Nc2ccccc2N1C(=O)c1cnccn1 (centres undefined),nt,i,i,i,i,nt
O=S1(=O)N=C(N(CCO)/N=C/c2ccc(Br)cc2)c2ccccc21,i,i,nt,i,i,i
CCC(=O)c1cccc2c1N=CC1=C(CC(C)(C)CC1=O)N2,i,i,42,i,i,i
O=C1Nc2ccccc2-n2nnnc2C1N1CCN(C(=O)c2ccco2)CC1 (centres undefined),nt,i,i,i,i,nt
O=C(CSc1nc2sc3c(c2c(=O)n1-c1ccccc1)CCCC3)N/N=C/c1ccccc1C(=O)O,i,i,i,i,50,i
CC(C(=O)O)N1C(=O)CSC1=S (centres undefined),i,88,i,i,i,i
O=C(c1ccc(Br)o1)N1CCN(Cc2ccccc2Cl)CC1,i,i,i,i,i,i
CC(OC(=O)CNC(=O)c1ccc(Cl)cc1)C(=O)NC1CCCCC1C (centres undefined),i,i,i,i,i,i
C/C(=N\NC(=O)c1cc2ccccc2cc1O)c1ccc(C)o1,i,i,40,i,i,i
